Key:
PC-3 = experiment: Growth inhibition of human PC3 cells at 10 uM after 48 hrs; type: functional; conditions: PC-3, 48 h, read-out: GI
Method in brief: (§1)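 Single-dose primary screen in the NCI 60 human tumour cell line panel, run at the NCI facility. The panel covers nine subpanels: leukaemia, non-small cell lung, colon, CNS, melanoma, ovarian, renal, prostate and breast. Read-out was percent growth of treated cells, shown as a mean graph and reported as percent growth inhibition.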

T47D = experiment: Growth inhibition of human T47D cells at 10 uM after 48 hrs; type: functional; conditions: read-out: GI
Method in brief: (§2)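 NCI 60-cell-line disease-oriented human tumor panel, single-dose primary screen at 10 µM. Data given as mean-graph percent growth of treated cells, reported as percent growth inhibition (GI %).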

SNB-75 = experiment: Growth inhibition of human SNB75 cells at 10 uM after 48 hrs; type: functional; conditions: SNB-75, 48 h, read-out: GI; method in brief: as §2
[1] = Growth inhibition of human OVCAR4 cells at 10 uM after 48 hrs; type: functional; conditions: OVCAR-4, 48 h, read-out: GI; method in brief: as §1
SK-MEL-28 = experiment: Growth inhibition of human SK-MEL-28 cells at 10 uM after 48 hrs; type: functional; conditions: SK-MEL-28, 48 h, read-out: GI; method in brief: as §2
[2] = Growth inhibition of human Hs 578T cells at 10 uM after 48 hrs; type: functional; conditions: read-out: GI; method in brief: as §1
[3] = Growth inhibition of human NCI-ADR-RES cells at 10 uM after 48 hrs; type: functional; conditions: read-out: GI; method in brief: as §1
Dihydrofolate reductase = target: T1, Dihydrofolate reductase (Bos taurus, UniProt P00376); experiment: Inhibition of bovine liver DHFR measured for every 1 min of 10 mins
T1 sequence (P00376 whole entry): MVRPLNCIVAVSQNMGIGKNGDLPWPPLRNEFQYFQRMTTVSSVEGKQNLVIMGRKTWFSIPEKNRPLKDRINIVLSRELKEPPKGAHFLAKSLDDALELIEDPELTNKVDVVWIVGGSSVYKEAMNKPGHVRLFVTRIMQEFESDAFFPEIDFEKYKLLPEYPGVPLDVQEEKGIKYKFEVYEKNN

SK-OV-3 = experiment: Growth inhibition of human SKOV3 cells at 10 uM after 48 hrs; type: functional; conditions: SK-OV-3, 48 h, read-out: GI; method in brief: as §2
[4] = Growth inhibition of human SF539 cells at 10 uM after 48 hrs; type: functional; conditions: SF-539, 48 h, read-out: GI; method in brief: as §2
[5] = Cytotoxicity against human prostate cancer cells at 10 uM after 48 hrs; type: functional; conditions: Cancer cell lines
SNB-19 = experiment: Growth inhibition of human SNB19 cells at 10 uM after 48 hrs; type: functional; conditions: SNB-19, 48 h, read-out: GI; method in brief: as §2
[6] = Growth inhibition of human EKVX cells at 10 uM after 48 hrs; type: functional; conditions: read-out: GI; method in brief: as §1
MCF7 = experiment: Growth inhibition of human MCF7 cells at 10 uM after 48 hrs; type: functional; conditions: MCF7, 48 h, read-out: GI; method in brief: as §1
K562 = experiment: Growth inhibition of human K562 cells at 10 uM after 48 hrs; type: functional; conditions: K562, 48 h, read-out: GI; method in brief: as §1
TK-10 = experiment: Growth inhibition of human TK10 cells at 10 uM after 48 hrs; type: functional; conditions: TK-10, 48 h, read-out: GI; method in brief: as §2
NCI-H23 = experiment: Growth inhibition of human NCI-H23 cells at 10 uM after 48 hrs; type: functional; conditions: NCI-H23, 48 h, read-out: GI; method in brief: as §1
[7] = Cytotoxicity against human CNS cancer cells at 10 uM after 48 hrs; type: functional; conditions: Cancer cell lines; for CC50: read-out: LC50 (the source's name)
[8] = Cytotoxicity against human renal cancer cells at 10 uM after 48 hrs; type: functional; conditions: Cancer cell lines
CCRF-CEM = experiment: Growth inhibition of human CCRF-CEM cells at 10 uM after 48 hrs; type: functional; conditions: read-out: GI; method in brief: as §1
[9] = Growth inhibition of human OVCAR5 cells at 10 uM after 48 hrs; type: functional; conditions: OVCAR-5, 48 h, read-out: GI; method in brief: as §1
NCI-H322M = experiment: Growth inhibition of human NCI-H322M cells at 10 uM after 48 hrs; type: functional; conditions: read-out: GI; method in brief: as §1
SF-268 = experiment: Growth inhibition of human SF268 cells at 10 uM after 48 hrs; type: functional; conditions: SF-268, 48 h, read-out: GI; method in brief: as §2
[10] = Growth inhibition of human UO31 cells at 10 uM after 48 hrs; type: functional; conditions: UO-31, 48 h, read-out: GI; method in brief: as §2
MDA-MB-231 = experiment: Growth inhibition of human MDA-MB-231 cells at 10 uM after 48 hrs; type: functional; conditions: MDA-MB-231, 48 h, read-out: GI; method in brief: as §1
SR = experiment: Growth inhibition of human SR cells at 10 uM after 48 hrs; type: functional; conditions: read-out: GI; method in brief: as §2
SK-MEL-2 = experiment: Growth inhibition of human SK-MEL-2 cells at 10 uM after 48 hrs; type: functional; conditions: SK-MEL-2, 48 h, read-out: GI; method in brief: as §2
786-0 = experiment: Growth inhibition of human 786-0 cells at 10 uM after 48 hrs; type: functional; conditions: 786-0, 48 h, read-out: GI; method in brief: as §1
A549 = experiment: Growth inhibition of human A549 cells at 10 uM after 48 hrs; type: functional; conditions: A549, 48 h, read-out: GI; method in brief: as §1
MDA-MB-435 = experiment: Growth inhibition of human MDA-MB-435 cells at 10 uM after 48 hrs; type: functional; conditions: MDA-MB-435, 48 h, read-out: GI; method in brief: as §1
OVCAR-8 = experiment: Growth inhibition of human OVCAR8 cells at 10 uM after 48 hrs; type: functional; conditions: OVCAR-8, 48 h, read-out: GI; method in brief: as §1
SW-620 = experiment: Growth inhibition of human SW620 cells at 10 uM after 48 hrs; type: functional; conditions: SW-620, 48 h, read-out: GI; method in brief: as §2
[11] = Growth inhibition of human UACC257 cells at 10 uM after 48 hrs; type: functional; conditions: UACC-257, 48 h, read-out: GI; method in brief: as §2
MOLT-4 = experiment: Growth inhibition of human MOLT4 cells at 10 uM after 48 hrs; type: functional; conditions: MOLT-4, 48 h, read-out: GI; method in brief: as §1
CAKI-1 = experiment: Growth inhibition of human CAKI-1 cells at 10 uM after 48 hrs; type: functional; conditions: CAKI-1, 48 h, read-out: GI; method in brief: as §1

## COc1cc(/C=C2\CCCc3c2nc(N)nc3-c2cc(OC)c(OC)c(OC)c2)cc(OC)c1OC
PC-3
  inhibition of growth at 10 µM: 74.1%
T47D
  inhibition of growth at 10 µM: 72.5%
SNB-75
  inhibition of growth at 10 µM: 54.3%
[1]
  inhibition of growth at 10 µM: 73.1%
SK-MEL-28
  inhibition of growth at 10 µM: 75.1%
[2]
  inhibition of growth at 10 µM: 63%
[3]
  inhibition of growth at 10 µM: 96.1%
Dihydrofolate reductase
  IC50: 21 µM
SK-OV-3
  inhibition of growth at 10 µM: 92.8%
[4]
  inhibition of growth at 10 µM: 74.1%
[5]
  GI50: 2.7 µM
  LC50: > 100 µM
  TGI: > 100 µM
SNB-19
  inhibition of growth at 10 µM: 38.5%
[6]
  inhibition of growth at 10 µM: 44%
MCF7
  inhibition of growth at 10 µM: 57%
K562
  inhibition of growth at 10 µM: 93.6%
TK-10
  inhibition of growth at 10 µM: < 30%
NCI-H23
  inhibition of growth at 10 µM: 88.4%
[7]
  GI50: 3.3 µM
  TGI: > 100 µM
  CC50: > 100 µM
[8]
  CC50: > 100 µM
  GI50: 1.8 µM
  TGI: 20.8 µM
CCRF-CEM
  inhibition of growth at 10 µM: 97.1%
[9]
  inhibition of growth at 10 µM: 93.2%
NCI-H322M
  inhibition of growth at 10 µM: < 30%
SF-268
  inhibition of growth at 10 µM: 84.9%
[10]
  inhibition of growth at 10 µM: 65.7%
MDA-MB-231
  inhibition of growth at 10 µM: 71.1%
SR
  inhibition of growth at 10 µM: 99%

## COc1cc(/C=C2\CCCC3=C(c4cc(OC)c(OC)c(OC)c4)Nc4ccccc4N=C32)cc(OC)c1OC
PC-3
  inhibition of growth at 10 µM: 61.8%
SK-MEL-2
  inhibition of growth at 10 µM: 82.1%
T47D
  inhibition of growth at 10 µM: 76.2%
SNB-75
  inhibition of growth at 10 µM: 45.5%
[1]
  inhibition of growth at 10 µM: 66.5%
SK-MEL-28
  inhibition of growth at 10 µM: 70.6%
[2]
  inhibition of growth at 10 µM: 46.8%
[3]
  inhibition of growth at 10 µM: 94.1%
Dihydrofolate reductase
  IC50: 0.09 µM
SK-OV-3
  inhibition of growth at 10 µM: 54.6%
[4]
  inhibition of growth at 10 µM: 64.9%
[5]
  GI50: 2.3 µM
  LC50: > 100 µM
  TGI: 53.4 µM
SNB-19
  inhibition of growth at 10 µM: 35.6%
[6]
  inhibition of growth at 10 µM: 40.2%
786-0
  inhibition of growth at 10 µM: 98.2%
MCF7
  inhibition of growth at 10 µM: 63.1%
K562
  inhibition of growth at 10 µM: 94.7%
A549
  inhibition of growth at 10 µM: 94.1%
TK-10
  inhibition of growth at 10 µM: < 30%
NCI-H23
  inhibition of growth at 10 µM: 91.5%
[7]
  GI50: 6.8 µM
  TGI: 94.3 µM
  CC50: > 100 µM
[8]
  CC50: 68.4 µM
  GI50: 2.3 µM
  TGI: 20 µM
CCRF-CEM
  inhibition of growth at 10 µM: 95.7%
[9]
  inhibition of growth at 10 µM: 83.5%
NCI-H322M
  inhibition of growth at 10 µM: < 30%
SF-268
  inhibition of growth at 10 µM: 74%
MDA-MB-435
  inhibition of growth at 10 µM: 96.8%
OVCAR-8
  inhibition of growth at 10 µM: 81.4%
SW-620
  inhibition of growth at 10 µM: 94.3%
[10]
  inhibition of growth at 10 µM: 94.4%
MDA-MB-231
  inhibition of growth at 10 µM: 75.9%
[11]
  inhibition of growth at 10 µM: 83.8%
MOLT-4
  inhibition of growth at 10 µM: 99.4%
CAKI-1
  inhibition of growth at 10 µM: 93.5%
SR
  inhibition of growth at 10 µM: 97.3%
